TRPC6 inh – mouse TRPC6 channel inhibition. hit rate 1.1% among 310,000. Q61143. HEK293-TRPC6, membrane potential dye, ACh-evoked depolarization; active compounds read low. B-score at 10 µM;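 active = B-score under library mean minus 3 SD, initial fluorescence not abnormally high, positive integrated signal ratio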;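 note: B-score derived from integrated fluorescence ratio over the kinetic read; more negative B-score means stronger inhibition of depolarization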
Target sequence (Q61143 whole entry, looked up): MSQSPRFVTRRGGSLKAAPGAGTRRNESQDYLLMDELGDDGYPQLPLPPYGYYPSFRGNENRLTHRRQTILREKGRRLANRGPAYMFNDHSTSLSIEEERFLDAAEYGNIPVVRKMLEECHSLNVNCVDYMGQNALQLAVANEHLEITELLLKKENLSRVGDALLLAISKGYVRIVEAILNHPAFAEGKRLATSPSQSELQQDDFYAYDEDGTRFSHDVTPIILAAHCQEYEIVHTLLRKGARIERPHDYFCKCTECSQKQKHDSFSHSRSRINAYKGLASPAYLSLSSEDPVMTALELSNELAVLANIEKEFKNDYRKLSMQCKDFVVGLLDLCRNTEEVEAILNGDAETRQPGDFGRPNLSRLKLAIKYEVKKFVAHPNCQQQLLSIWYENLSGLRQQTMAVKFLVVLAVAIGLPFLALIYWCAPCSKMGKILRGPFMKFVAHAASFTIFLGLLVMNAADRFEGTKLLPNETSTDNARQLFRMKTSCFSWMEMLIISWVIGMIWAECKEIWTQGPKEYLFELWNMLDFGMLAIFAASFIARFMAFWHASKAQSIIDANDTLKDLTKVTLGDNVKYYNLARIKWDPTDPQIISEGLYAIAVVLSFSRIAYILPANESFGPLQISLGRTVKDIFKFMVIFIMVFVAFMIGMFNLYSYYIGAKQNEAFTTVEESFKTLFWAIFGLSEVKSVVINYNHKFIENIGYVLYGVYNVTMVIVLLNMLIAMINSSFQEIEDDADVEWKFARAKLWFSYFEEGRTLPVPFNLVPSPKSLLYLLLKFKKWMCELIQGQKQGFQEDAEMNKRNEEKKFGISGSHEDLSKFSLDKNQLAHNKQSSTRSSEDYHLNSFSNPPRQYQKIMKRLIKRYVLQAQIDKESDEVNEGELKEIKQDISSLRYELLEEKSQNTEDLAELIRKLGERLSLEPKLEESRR
TRPC4 block – inhibitors of mouse TRPC4 channel | Q9QUQ5 | HEK293 TRPC4beta/mu-opioid, DAMGO-evoked Fluo4 calcium flux; active compounds read low | B-score at 10 µM | hit rate 0.39% among 300,000;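 active = B-score over 3 SD under the library average, no early fluorescence shift, positive overall ratio signal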
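Assay system: HEK293 cells with stable TRPC4beta plus mu-opioid receptor expression; Probe or stimulus: DAMGO in two steps, submaximal then maximal; Dosing: single-point compound dosing; Measured by: Fluo4 calcium-dye fluorescence, kinetic read; Read-out basis: B score from integrated Fluo4 fluorescence ratio.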
TRPC4 agonist – TRPC4 (mouse) channel activation. Q9QUQ5. HEK293 TRPC4beta/mu-opioid, Fluo4 calcium fluorescence; active compounds read high. B-score at 10 µM. hit rate 0.49% among 310,000. AID 2237;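 active = B-score above 5 SD of library B-scores, and initial fluorescence ratio not above library mean plus 5 SD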;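 note: positive B-score marks a calcium rise read as TRPC4 activation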
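Test system: HEK293 cells stably co-expressing mouse TRPC4beta and mu-opioid receptor | Schedule: Fluo4 dye loading 45 min at room temperature, 110 s recording | Measured by: Kinetic Fluo4 calcium fluorescence, 5 s baseline at 1 Hz | Evaluation: B score of integrated ratio | Controls: Buffer (low) and maximal DAMGO (high)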
TRPC4 potent – allosteric potentiators of mouse TRPC4 channel; hit rate 0.42% among 310,000; HEK293 TRPC4beta/mu-opioid, DAMGO EC20, Fluo-4 Ca2+ flux; active compounds read high; B-score at 10 µM;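 active = B-score of calcium response area above 5 SD of library B-scores, with initial fluorescence ratio within 5 SD of library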;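 note: B-score of integrated fluorescence ratio over time as area under calcium response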
TRPC6 act – activates the mouse TRPC6 cation channel; HEK293-TRPC6 membrane potential dye fluorescence; active compounds read high; B-score at 10 µM; hit rate 0.13% among 310,000; AID 2550;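 active = B-score of the integrated fluorescence ratio above library mean plus 3 SD, and starting fluorescence ratio within library mean plus 5 SD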;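 note: higher score means more depolarization so channel activation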
TRPC4 spec 2 – second check of whether TRPC6 inhibitors also affect mouse TRPC4; inhibition, % at 10 µM; HEK293 TRPC4/MOR, membrane potential dye fluorescence; channel activated by saturating DAMGO dose; hit rate 42% among 920; shares compounds with TRPC6 inh; AID 2776;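 active = compounds whose fluorescence signal differed from control wells by over 3 SD, either direction, in both duplicate plates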
TRPC4 spec – tests whether TRPC6 inhibitors also affect mouse TRPC4; activity change, negative = inhibition, % at 10 µM; HEK293 TRPC4/mu-opioid, membrane potential fluorescence; hit rate 61% among 920; shares compounds with TRPC6 inh;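 active = rise or fall in signal beyond 3 SD of buffer-only wells in both replicate plates, either sign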;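 note: integrated kinetic ratio of fluorescence range over baseline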
HEK293 MPD ctr 2-1 – parental HEK293 nonspecific activity of TRPC6 inhibitors, second screen | shares compounds with TRPC6 inh | parental HEK293 membrane potential dye fluorescence; maximal acetylcholine challenge after compound addition | signal change vs control, % at 10 µM | hit rate 31% among 920 | AID 2779;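 active = membrane potential signal moving either way by over 3 SD of the maximum-effect control, in both duplicate plates, meaning non-specific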
HEK293 MPD ctr-1 – checks TRPC6 inhibitor effects in parental HEK293 cells. membrane potential signal change, % at 10 µM. shares compounds with TRPC6 inh. hit rate 60% among 920. parental HEK293 membrane potential dye fluorescence;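 active = membrane potential signal shifting up or down by more than 3 SD of buffer-only wells, on both duplicate plates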
HEK293 MPD ctr-2 – checks TRPC6 modulator effects in parental HEK293 cells | hit rate 51% among 2,400 | membrane potential dye fluorescence | membrane potential signal change, % at 10 µM | shares compounds with TRPC6 inh | AID 488924;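 active = membrane potential signal moves up or down beyond 5 SD from buffer-only wells, on both duplicate plates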
HEK293 MPD ctr 2-2 – parental HEK293 nonspecific activity of TRPC6 modulators, second screen; membrane potential dye fluorescence; after compound, maximal acetylcholine stimulation; inhibition, % at 10 µM; shares compounds with TRPC6 inh; AID 488926; hit rate 14% among 2,400;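 active = membrane potential signal drops by more than 5 SD from the mean control signal, in both duplicate plates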;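 note: plate controls were acetylcholine ECmax control wells for no effect and buffer only wells for full effect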
TRPC4 ctr mod – selectivity of TRPC6 modulators against mouse TRPC4; shares compounds with TRPC6 inh; HEK293 TRPC4/mu-opioid, membrane potential fluorescence; percent change from control (negative = decrease, positive = increase), % at 10 µM; hit rate 69% among 2,400; AID 488927;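 active = membrane potential signal moved up or down beyond 5 SD of buffer control wells, in both duplicate plates, actives on both sides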;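 note: plate controls were assay buffer wells for no effect and DAMGO maximal-effect wells for full effect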
TRPC4 ctr inh 2 – second selectivity test of TRPC6 modulators against mouse TRPC4; shares compounds with TRPC6 inh; HEK293 TRPC4/mu-opioid, membrane potential dye fluorescence; stimulated with maximal-effect DAMGO; inhibition, % at 10 µM; hit rate 55% among 2,400; AID 488928;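 active = drop in membrane potential signal beyond 5 SD of the control wells in both duplicate plates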;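 note: TRPC4 counter screen for TRPC6 hits run under conditions tuned for TRPC6 not TRPC4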
TRPC6 inh conf – confirmation of mouse TRPC6 inhibitors; shares compounds with TRPC6 inh; HEK293-TRPC6, membrane potential dye, ACh-evoked depolarization; inhibition, % at 10 µM; hit rate 43% among 3,300; AID 488960;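 active = fluorescence ratio falls more than 5 SD below the full-stimulation control mean, in both duplicate runs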;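 note: integrated fluorescence ratio of peak minus minimum over baseline after agonist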
TRPC6 act confirm – confirmation of mouse TRPC6 activators; shares compounds with TRPC6 inh; HEK293-TRPC6 membrane potential dye fluorescence, FDSS; activation, % at 10 µM; hit rate 11% among 2,800; AID 488961;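 active = ratio signal rise beyond 5 SD above unstimulated control wells' mean, seen in both duplicate runs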;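 note: plate controls were buffer EC0 wells for no effect and acetylcholine ECmax response for full effect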
* hit, by the source's call; i = inactive; · = not tested or not shown. Shown are actives, neighbours in structure and some others; about 2.3% of the full set was active somewhere.

SMILES	TRPC6 inh	TRPC4 block	TRPC4 agonist	TRPC4 potent	TRPC6 act	HEK293 MPD ctr-2	HEK293 MPD ctr 2-2	TRPC4 ctr mod	TRPC4 ctr inh 2	TRPC6 inh conf	TRPC6 act confirm	others
CC(Sc1nnc(-c2ccco2)n1C)C(=O)N1C(C)CCCC1C (stereo unspecified)	i	i	i	i	i	·	·	·	·	·	·
CCC(OCC(O)CN1CCN(CCN2C(=O)c3cccc4cccc(c34)C2=O)CC1)c1ccccc1 (stereo unspecified)	-6.1*	i	i	i	i	-90%*	i	-29%*	77%*	60%*	i
CNC(=O)C(C#N)(Cc1cc(C(C)=O)ccc1OC)Cc1cc(C(C)=O)ccc1OC	i	i	i	i	i	·	·	·	·	·	·
CCOC(=O)c1cnc2ccc(OCC)cc2c1NCCN1CCOCC1	-5.2*	i	i	i	i	i	i	i	41%*	i	i
COc1cc(-c2nc3ccccn3c2/N=C/c2cc(OC)c(O)cc2Cl)ccc1O	-5.8*	i	i	i	i	i	i	-10%*	34%*	i	i
COC(=O)c1ccc2c(c1)C(C)(C)C(/C=C/c1ccccc1O)=[N+]2C	-10*	i	i	i	i	410%*	199%*	-208%*	99%*	106%*	i
COc1ccc(NC(=O)COc2ccccc2C(=O)NCC(c2ccccc2)N(C)C)cc1Cl (stereo unspecified)	-5.3*	i	45*	i	i	i	i	i	86%*	48%*	i
O=C(Cn1c(=O)c2cccn2c2cccnc21)N1CCN(c2ccccc2F)CC1	i	i	i	i	i	·	·	·	·	·	·
Cc1ccc(C(=O)NCC(=O)OCc2csc(-c3ccccc3)n2)cc1	i	i	i	i	i	·	·	·	·	·	·
Cc1cc(N2CCC(C)CC2)nc(-c2ccccc2O)n1	i	i	i	i	i	·	·	·	·	·	·
NCCCNc1nc(N)c([N+](=O)[O-])c(NC2CCCCC2)n1	i	i	i	i	i	·	·	·	·	·	·
CCOc1ccc2oc(C(=O)OC(C(=O)NC(N)=O)C(C)C)c(C)c2c1 (stereo unspecified)	i	i	i	i	i	·	·	·	·	·	·
COC(=O)c1[nH]c2ccccc2c1NC(=O)CN1CCN(C/C=C/c2ccccc2)CC1	-7.8*	i	i	i	i	·	·	·	·	79%*	i	TRPC4 spec 2=30%*;TRPC4 spec=-16%*;HEK293 MPD ctr 2-1=i;HEK293 MPD ctr-1=-176%*
CN(C)CCNc1ncnc2c1cnn2-c1ccc(Cl)cc1	-5.2*	i	i	i	i	i	i	i	31%*	46%*	i

Source: PubChem BioAssay (Johns Hopkins Ion Channel Center)
